# FGF22 binding: binders of human FGF22 protein, primary screen, FGF22 synaptogenesis inhibitor project, biophysical, thermal shift, single point; Fibroblast growth factor 22 (Homo sapiens), Q9HCT0; activity (Tm shift, normalised), % at 9.99 µM; 340,000 tested, 1.5% active; AID 651658, 2012; recombinant FGF22 thermal shift, SYPRO orange fluorescence; percent of sucrose octasulfate shift, DMSO zero;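 active means mean Tm shift, scaled 0 neutral to 100 positive control, at about 1.3% or above, every replicate too, limit read from the data; inconclusive means no clear call, values can overlap the other calls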
# Target sequence (Q9HCT0 whole entry, looked up): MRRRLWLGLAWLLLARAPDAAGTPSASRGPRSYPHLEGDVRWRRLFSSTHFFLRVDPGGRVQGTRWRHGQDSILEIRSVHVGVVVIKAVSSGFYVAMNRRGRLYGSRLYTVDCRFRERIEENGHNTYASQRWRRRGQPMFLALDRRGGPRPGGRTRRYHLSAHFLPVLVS
# XiGFP reactiv: activators of inactive X chromosome reactivation, primary screen, imaging, XiGFP fibroblasts, GFP high-content imaging, set 2; XiGFP mouse fibroblasts, % GFP-positive cells imaging, 3 d; cells co-treated with 5-aza-dC sensitizer; scaled so ellipticine positive control = 100%; activation, % at 7.58 µM; 360,000 tested, 0.055% active; AID 743238, 2013;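 active means mean normalized replicate activation at least 10% and every replicate at or above 10%; inconclusive means only one of the two criteria met; inactive means mean below 10% and not all replicates reach 10%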
#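 Material: SV40-immortalized XiGFP fibroblast cells, line 68-5-11 | Buffer or medium: DMEM containing 5-aza-dC | Dosing: One concentration, pinned | Times: 3 d treatment, 15 min room-temperature fixation | Controls: Ellipticine 6 µM positive control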
# ARNT TACC3 PPI: disruptors of ARNT/TACC3 protein interaction, primary screen, biochemical, AlphaScreen, single concentration; AlphaScreen His-ARNT PAS-B/GST-TACC3 binding, luminescence; TACC3 fragment carries E629A point mutation; 390,000 tested, 0.66% active; inhibition, % at 9.99 µM; AID 623870, 2012; Transforming acidic coiled-coil-containing protein 3 (Homo sapiens), Q9Y6A5;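 active means mean inhibition of replicates at least 50% and at least half of replicates each reaching 50%; inconclusive means half or more replicates reach 50% but mean below 50%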
# FN deposition inh: inhibitors of fibronectin matrix deposition, primary screen, AH1F cells, Alexa488-fibronectin fluorescence, plate reader. inhibition, % at 12.6 µM. 350,000 tested, 0.086% active. AH1F fibroblasts, overnight;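 active means mean inhibition across replicates of 30% or more, regardless of how many single replicates reach that level; inconclusive means mean under 30% yet at least half of replicates reach 30%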
#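 Assay system: AH1F fibroblasts assembling fluorescent fibronectin matrix; Amount: 10000 AH1F cells per well; Buffer or medium: DMEM, 2% serum; Probe or stimulus: Alexa488-fibronectin, 24 nM final in well; Doses: single compound dose, delivered by pin transfer; Incubation: 1 h adhesion, overnight exposure; Measured by: fluorescence 485/525 nm; Read-out: fibronectin deposition inhibition.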
# DENV2 CPE rescue: inhibitors of DENV2 cytopathic effect, primary screen, cell-based, plate reader, single concentration; DENV2-infected cells, cytopathic effect rescue; CPE inhibition, % at 9.99 µM; 350,000 tested, 1.7% active; AID 651640, 2012; in the data active means CPE inhibition above about 20%, passing the limit was not always enough; inconclusive means no clear call, values can overlap the other calls; tested in BHK-21 cells
# SIRT5 inh: SIRT5 desuccinylase inhibitors, primary screen, biochemical, fluorescence imaging, single point, set 5 | Purified SirT5, succinyl-peptide AMC, trypsin-coupled fluorescence | AID 652115, 2013 | inhibition, % at 15 µM | 330,000 tested, 1.1% active | NAD-dependent protein deacylase sirtuin-5, mitochondrial (Homo sapiens), Q9NXA8; in the data active means inhibition above about 15%; inconclusive means no clear call, values can overlap the other calls
# Target sequence (Q9NXA8 whole entry, looked up): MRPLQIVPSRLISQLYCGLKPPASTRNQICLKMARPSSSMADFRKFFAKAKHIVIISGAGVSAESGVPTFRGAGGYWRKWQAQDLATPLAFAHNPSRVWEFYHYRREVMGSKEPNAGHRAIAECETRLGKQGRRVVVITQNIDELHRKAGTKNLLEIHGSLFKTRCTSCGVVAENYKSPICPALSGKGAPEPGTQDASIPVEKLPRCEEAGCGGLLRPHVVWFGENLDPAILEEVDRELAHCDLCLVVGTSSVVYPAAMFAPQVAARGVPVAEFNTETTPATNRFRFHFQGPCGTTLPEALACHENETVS
# A number is an active result; n = inactive; u = inconclusive; x = not tested or not shown. Compounds with a hit are over-represented: about 3.8% of the library has one in this group of screens.
SMILES,FGF22 binding,XiGFP reactiv,ARNT TACC3 PPI,FN deposition inh,DENV2 CPE rescue,SIRT5 inh
CN(C)C(=O)c1cccc(-c2ccc([C@H]3[C@H]4CN(C(=O)CC5CC5)CC(=O)N4[C@H]3CO)cc2)c1,x,n,x,x,21,n
N/C(=N\OC(=O)COc1cc(Cl)c(Cl)cc1Cl)c1ccncc1,43,n,x,n,n,n
CC(C)N1CCN(Cc2ccncc2)CC1CCO (centres undefined),n,n,n,n,n,n
C[C@H]1CN([C@@H](C)CO)C(=O)c2ccccc2-c2ccccc2CO[C@@H]1CN(C)S(C)(=O)=O,x,n,x,n,x,x
COc1ccc(CN(C)C[C@H]2Oc3ccc(NS(=O)(=O)c4ccc(OC)cc4)cc3CC(=O)N([C@H](C)CO)C[C@H]2C)cc1,n,n,n,x,n,n
COc1ccc(OC)c(S(=O)(=O)Nc2cccc3ccccc23)c1,n,n,x,n,n,n
CCCC#Cc1ccc2c(c1)O[C@@H](CN(C)Cc1ccncc1)[C@H](C)CN([C@H](C)CO)S2(=O)=O,n,n,n,x,n,n
O=C(c1ccccc1)N1CC(=O)N2[C@H](CO)[C@H](c3ccc(C#Cc4ccccc4)cc3)[C@H]2C1,x,n,x,x,n,n
O=C(c1cc(F)c(F)c(F)c1F)N1CCN(C(=O)C2CCCO2)CC1 (centres undefined),44,n,n,n,n,x
Cc1c(C(=O)Nc2c(F)cccc2F)sc2ncn(CC(=O)N3CCCCC3)c(=O)c12,n,n,n,n,n,n
CN(C)CCCNC(=O)C[C@H]1CC[C@@H]2[C@H](COC[C@@H](O)CN2CC2CCCC2)O1,n,n,n,n,n,n
Cc1nn(C)c(C)c1/C=C/C(=O)O,43,n,n,n,n,n
C[C@@H]1CCCCO[C@H](CN(C)C(=O)Cc2ccccc2)[C@H](C)CN([C@H](C)CO)C(=O)c2cc(NS(=O)(=O)c3cccs3)ccc2O1,n,n,n,x,n,n
CCC(=O)Oc1ccc(C(=O)Nc2cccc(C(=O)NCC(C)C)c2)cc1,43,n,x,n,n,n
O=C(Cc1ccccn1)N1CC(=O)N2[C@@H](CO)[C@@H](c3ccc(C#CC4CCCCC4)cc3)[C@@H]2C1,x,n,x,n,n,n
O=C(C1CC(=O)N(c2ccc3c(c2)OCCO3)C1)N1CCN(Cc2ccccc2)CC1 (centres undefined),n,n,n,n,n,n
C[C@@H]1CN([C@H](C)CO)C(=O)c2cc(NS(=O)(=O)c3cccs3)ccc2O[C@@H](C)CCCCO[C@H]1CN(C)Cc1ccc2c(c1)OCO2,n,n,n,x,54.6,x
O=C(O)CCC(=O)Nc1ccc(-c2nc3ccc(C(=O)c4ccccc4)cc3[nH]2)cc1,n,n,n,n,n,34.0
COc1cccc(/C=N/NC(=O)c2ccccc2)c1OS(=O)(=O)c1ccccc1,44,n,n,n,n,n
CC(C)(C)S(=O)N1Cc2cc(C(=O)NCc3ccc4c(c3)OCO4)nc(-c3cccc(-c4cccc(F)c4)c3)c2[C@@H]1CCO (some centres undefined),x,n,x,n,23.9,n
CO[C@H]1CN(C)C(=O)c2cc(NC(=O)NC(C)C)ccc2OC[C@H](C)N(C(=O)C2CCC2)C[C@@H]1C,n,n,n,x,n,n
O=C(CC(F)(F)F)N1C[C@H]2[C@@H](c3ccccc31)[C@@H](CO)N2C(=O)C1CCCC1,n,n,n,n,n,n
COc1ccc(C(=O)C2CCN(C(=S)NCCc3ccccc3)CC2)cc1,n,n,n,n,n,16
O=C(NCC[C@@H]1CC[C@H](NS(=O)(=O)Cc2ccccc2)[C@H](CO)O1)C1CCCC1,n,n,n,n,n,n
Cc1nc(-n2[nH]c3c(c2=O)CCCC3)[nH]c(=O)c1Cc1ccccc1,x,x,59,n,x,x
SMILES,FGF22 binding,XiGFP reactiv,ARNT TACC3 PPI,FN deposition inh,DENV2 CPE rescue,SIRT5 inh
COc1ccc(CN2CCN(CC=C(C)C)C(CCO)C2)cc1Cn1cccn1 (centres undefined),44,n,x,n,n,n
CCCCCOc1ccc(Br)cc1CSC(=N)N,43.7,n,n,n,n,n
O=S1(=O)CC(N2CCN(CCO)CC2)CN1Cc1cn(Cc2ccc(F)cc2)nn1 (centres undefined),n,n,x,n,n,n
CCCC#Cc1ccc([C@@H]2[C@H]3CN(C(=O)Nc4ccccc4F)CC(=O)N3[C@H]2CO)cc1,x,n,x,x,n,n
COCC(=O)N1[C@H](CO)[C@@H](c2ccccc2)C12CN(C(=O)c1cccc(F)c1)C2,n,n,x,x,n,n
CCO[C@@H]1OC(C(=O)NCc2nc3ccccc3[nH]2)=C[C@H](c2csc3ccccc23)[C@H]1CCCO,n,n,n,n,n,31
Cc1ccc(C)c(NC(=O)COC(=O)CC2CC3CCC2C3)c1 (centres undefined),n,n,n,n,n,n
CCNC(=O)C[C@H]1CC[C@H]2[C@@H](COC[C@H](O)CN2C(=O)c2cccnc2)O1,n,n,n,n,94.4,n
O=C(C[C@@H]1CC[C@@H](NC(=O)CN2CCOCC2)[C@H](CO)O1)NCCc1ccncc1,n,n,n,n,n,n
C[C@H]1CN([C@@H](C)CO)S(=O)(=O)c2ccc(C3=CCCCC3)cc2O[C@@H]1CN(C)C(=O)Cc1ccccc1,n,n,n,n,n,15
O=C(Nc1ccccc1)N1CC(=O)N2[C@H](CO)[C@H](c3ccc(C#CC4CCCCC4)cc3)[C@@H]2C1,x,n,x,n,n,n
C[C@H]1CN([C@@H](C)CO)C(=O)c2cc(NC(=O)Nc3ccc(F)cc3)ccc2O[C@H]1CN(C)Cc1ccccc1,n,n,n,x,25,n
COc1cc2cc(CCCOC(=O)c3cc(OC)c(OC)c(OC)c3)oc(=O)c2cc1OC,n,n,n,n,n,x
C[C@@H]1CCCCO[C@H](CN(C)C(=O)Nc2ccc(C(F)(F)F)cc2)[C@H](C)CN([C@@H](C)CO)C(=O)c2cc(NS(=O)(=O)c3ccc(F)cc3)ccc2O1,n,n,n,n,98,n
CNC[C@H]1OCCCC[C@H](C)Oc2ccc(NC(=O)Nc3ccc4c(c3)OCO4)cc2C(=O)N([C@@H](C)CO)C[C@@H]1C,n,n,n,x,u,n
CCN1C(=O)CC(C(=O)NC)SC1=Nc1cc(Cl)c(O)c(Cl)c1 (centres undefined),x,x,22.6,n,x,x
